Screening results from PubChem.
Most compounds without a hit are left out; they make up all but 4.6% or so of the library.
Arrestin-AP2 inh: blocks beta-arrestin peptide binding to AP2 adaptin; FITC-arrestin peptide / GST-AP2 beads, flow cytometry; AP2 beta2 appendage carries R879A mutation; inhibition, % at 10 µM; 0.31% of 340,000 active; AID 504490;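 active means inhibition above a set limit, near 3 SD of compounds lacking own fluorescence, cut at about 54% in these data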
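System: GST-AP2 R879A bound to glutathione beads, E. coli-expressed. Also added: 50 nM FITC-arrestin peptide. Schedule: compound with beads 12 min RT, then probe 1 h RT. Signal: bead flow cytometry, FITC channel. Read-out basis: percent response.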
NALP1 inh: NALP1 inhibition. S. cerevisiae NALP1/ASC/caspase-1 growth, X-gal OD620, 72 h. inhibition, % at 10 µM. 0.61% of 280,000 active. AID 2071; in the data active means inhibition mostly above about 24%, no sharp cut-off; inactive means mostly below about 32%
ALR H2O2 inh: blocks human ALR sulfhydryl oxidase activity; inhibition, % (concentration not given with the values); AID 485317; 3.8% of 290,000 active; P55789; purified ALR, DTT oxidation, H2O2 HRP-luminol luminescence;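 active means mean replicate inhibition above about 79%, with every replicate also reaching it, limit read from the data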
Target sequence (P55789 whole entry, looked up): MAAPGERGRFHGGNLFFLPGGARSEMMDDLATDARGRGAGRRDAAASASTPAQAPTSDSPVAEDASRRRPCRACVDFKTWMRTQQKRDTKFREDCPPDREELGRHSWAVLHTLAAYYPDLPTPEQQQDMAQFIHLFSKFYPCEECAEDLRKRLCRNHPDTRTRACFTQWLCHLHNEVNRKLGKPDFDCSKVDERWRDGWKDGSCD
PolyA inh: blocks polyadenylation in yeast reporter cells | S. cerevisiae SKY197-pL101 polyadenylation reporter, beta-gal luminescence; efflux-impaired pdr1/pdr3 knockout yeast; score 100 = 6 SD above DMSO | activity score, % at 12 µM | 0.02% of 300,000 active;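 active means lowest replicate activity score at least 50, where 100 means six control SD above control mean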;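 further: yeast exposed to compound for 9 h at 30 °C; higher score means more reporter readthrough which indicates perturbed polyadenylation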
NALP3 yeast inh: inhibitors of NALP3 inflammasome in yeast | Yeast reconstituted NLRP3/ASC/caspase-1, beta-gal luminescence, 24 h | inhibition, % at 10 µM | 0.39% of 330,000 active | AID 2825;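 active means inhibition of 50% or more; inactive means inhibition below 50%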
DSG3 Ab inh: inhibitors of pemphigus antibody binding to human desmoglein-3 | P32926 | DSG3-coupled beads, scFv-anti-DSG3-GFP binding, flow cytometry; active compounds read low | binding (percent of control), % at 10 µM | 0.48% of 310,000 active | AID 588358;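 active means binding more than 3 SD below its plate's average and above zero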;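 further: hits lower antibody fragment binding to DSG3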
NALP3 confirm: confirmation of NALP3 inhibitors in yeast. shares compounds with NALP3 yeast inh. 81% of 1,300 active. AID 435006. yeast expressing human NALP3, luminescence. inhibition, % at 10 µM; in the data active means inhibition above about 48%
Casp1 ASC ctr: caspase-1-ASC yeast counter-screen hit; yeast expressing Caspase-1-ASC, luminescence counter screen; 66% of 1,000 active; shares compounds with NALP3 yeast inh; inhibition, % at 10 µM
NALP3 yeast rt: retest-confirmed inhibitor of NALP3 in yeast; 53% of 1,000 active; AID 488794; inhibition, % at 10 µM; yeast expressing human NALP3, luminescence read-out; shares compounds with NALP3 yeast inh
Large screens that a line does not name were inactive (follow-up assays come after a bar, where shown). Unless noted, no stated cut-off is given here; in the data, active means inhibition above about 50%; inactive means the rest.

CCN(CC)c1ccc(NC(=O)COc2ccc(C)cc2)cc1	none | NALP3 confirm inactive | Casp1 ASC ctr inactive | NALP3 yeast rt inactive
CN(Cc1cccc(Cl)c1Cl)C(=O)CCNC(=O)c1ccco1	none (no result: NALP1 inh, PolyA inh)
C/C(=N\NC(=S)NCc1ccccc1)c1ccc2ccccc2c1OC(F)F	NALP3 yeast inh 56 | NALP3 confirm inactive
CC(C)CNC(=O)CSc1ccc(S(=O)(=O)N2CCN(C)CC2)cn1	none (no result: NALP1 inh, PolyA inh)
O=S(=O)(c1ccc(Cl)cc1)N1CCN(c2ncnc3sccc23)CC1	NALP3 yeast inh 50 (no result: NALP1 inh, PolyA inh) | NALP3 confirm 52 | Casp1 ASC ctr inactive | NALP3 yeast rt inactive
O=C1C2N=NN(CC(=O)N3N=C(c4ccccc4)CC3c3ccc([N+](=O)[O-])cc3)C2C(=O)N1c1ccccc1 (stereo unspecified)	NALP3 yeast inh 54.7 (no result: Arrestin-AP2 inh, DSG3 Ab inh) | NALP3 confirm 71.1
CCCn1c(C)nc2c(c1=O)c1nc3ccccc3nc1n2CCC1=CCCCC1	none
Cc1nc2ccc(Nc3nc4cc(S(=O)(=O)N5CCOCC5)ccc4o3)cc2s1	none | NALP3 confirm inactive | Casp1 ASC ctr inactive | NALP3 yeast rt inactive
Cc1ccc2[nH]cc(CCNC(=O)c3ccco3)c2c1	none
O=C(NCc1ccccc1)C1CCCN1S(=O)(=O)c1cccc2cccnc12 (stereo unspecified)	none
COc1ccccc1NC(=O)Nc1cccc(C)n1	NALP3 yeast inh 66 | NALP3 confirm 74 | Casp1 ASC ctr 55 | NALP3 yeast rt 60
O=C(Nc1ccc2c(c1)OCCO2)c1cccc(Cl)c1	NALP3 yeast inh 53 | NALP3 confirm 70 | Casp1 ASC ctr inactive | NALP3 yeast rt inactive
COC(=O)c1ccc(-c2nc3ccccc3[nH]2)cc1	NALP3 yeast inh 63 | NALP3 confirm inactive
O=C(N/N=C/C(Cl)=C\c1ccccc1)c1ccco1	NALP3 yeast inh 59, DSG3 Ab inh 88 | NALP3 confirm 61 | Casp1 ASC ctr 74 | NALP3 yeast rt 56
COc1ccc(CCN2CC(C(=O)NCc3nc(C)c(C)s3)CCC2=O)cc1 (stereo unspecified)	none
CCOc1ccc(CCNC(=O)CS(=O)(=O)Cc2nc(-c3ccc(OC)cc3)oc2C)cc1	DSG3 Ab inh inconclusive
C[C@]12CCC(=O)C[C@@H]1CC[C@@H]1[C@@H]2CC[C@]2(C)[C@@H](C(=O)COC(=O)CCC(=O)O)CC[C@@H]12	NALP3 yeast inh 54 | NALP3 confirm 77 | Casp1 ASC ctr 51 | NALP3 yeast rt inactive
CCOc1ccc(C(C(=O)NCC2CCCO2)N(Cc2cccs2)C(=O)c2snc(C(N)=O)c2N)cc1 (stereo unspecified)	none
O=C(Cc1ccccc1F)Nc1ccccc1-c1ccccc1	none (no result: ALR H2O2 inh, DSG3 Ab inh)
O=C(NC(=S)Nc1ccc(O)cc1)c1ccccc1Cl	none (no result: ALR H2O2 inh)
FC(F)(F)c1cccc(N2CCN(C(=S)NCC3CCCO3)CC2)c1 (stereo unspecified)	none
COc1ccc(-c2nc3ccccc3[nH]2)cc1	NALP3 yeast inh 55 | NALP3 confirm 62 | Casp1 ASC ctr 57 | NALP3 yeast rt 66
CCOC(=O)N=Nc1c2ccccc2c2nc3no[nH]c3nc12	NALP3 yeast inh 86 (no result: ALR H2O2 inh, DSG3 Ab inh) | NALP3 confirm 92 | Casp1 ASC ctr 72 | NALP3 yeast rt 62
CCc1ccn2cc(-c3cc(-c4ccccc4)no3)nc2c1	NALP3 yeast inh 81 | NALP3 confirm 81 | Casp1 ASC ctr inactive | NALP3 yeast rt inactive
COc1cccc(OCCNC(=O)CSc2ccc(C(F)(F)F)cc2[N+](=O)[O-])c1	none
NC(=O)c1cc[n+](CC(=O)NC(=O)Nc2ccccc2)cc1	none (no result: NALP1 inh, PolyA inh)
COc1cccc(CNC(=O)CCNS(=O)(=O)c2ccc(C)cc2)c1	none (no result: NALP1 inh)
O=C(CCc1ccccc1)NCCSc1ccccc1	none
O=C(Nc1cccc(Cl)c1)c1ccc2c(c1)OCCO2	NALP3 yeast inh 78 | NALP3 confirm 92 | Casp1 ASC ctr 86 | NALP3 yeast rt 76
